Assay results taken from PMC6424611 (Journal of molecular biology, 2019).
Where no end group is shown, it is not given here. [ ]: non-standard residue; d: D form. The star is where a group is joined. Biotin = O=C1N[C@H]2[C@H](CS[C@H]2CCCCC(=O)*)N1; TTDS = NCCCOCCOCCOCCCNC(=O)CCC(=O)*; pS = N[C@@H](COP(=O)(O)O)C(=O)O

What was measured:
ARHGEF12 PDZ = target: T1, ARHGEF12 PDZ (Homo sapiens, UniProt Q9NZN5); test: holdup assay; assay type: binding; conditions: ~4 μM PDZ; for binding intensity (BI): fraction of PDZ depleted, biotinylated RSK1_725–735, triplicates; for Kd: read-out: KD, estimated, from BI, estimated 17 μM peptide
T1 sequence (Q9NZN5 72-151 limits assumed): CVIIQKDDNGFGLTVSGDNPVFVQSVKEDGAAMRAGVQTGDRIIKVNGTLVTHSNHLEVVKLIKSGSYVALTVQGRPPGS
In short: (§1)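 Automated holdup against N-terminally biotinylated (TTDS linker) RSK1 725–735 peptides, unphosphorylated and phosphorylated, in triplicate. PDZome v2 clones were codon-optimized and expressed in E. coli, with soluble lysate adjusted to ~4 μM. BI is the PDZ fraction depleted from the fluid phase.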

MAST1 PDZ = target: T2, MAST1 PDZ (Homo sapiens, UniProt Q9Y2H9); test: holdup assay; assay type: binding; conditions: ~4 μM PDZ; for binding intensity (BI): fraction of PDZ depleted, biotinylated RSK1_725–735, triplicates; for Kd: read-out: KD, estimated, from BI, estimated 17 μM peptide
T2 sequence (Q9Y2H9 967-1055 limits assumed): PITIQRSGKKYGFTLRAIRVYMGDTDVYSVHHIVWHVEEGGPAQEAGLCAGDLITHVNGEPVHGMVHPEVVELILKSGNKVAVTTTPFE
In short: as §1

GORASP2 PDZ = test: holdup assay; assay type: binding, human; conditions: ~4 μM PDZ; for binding intensity (BI): fraction of PDZ depleted, biotinylated RSK1_725–735, triplicates; for Kd: read-out: KD, estimated, from BI, estimated 17 μM peptide
In short: as §1

SHANK3 PDZ = test: holdup assay; assay type: binding, human; conditions: ~4 μM PDZ; for binding intensity (BI): fraction of PDZ depleted, biotinylated RSK1_725–735, triplicates; for Kd: read-out: KD, estimated, from BI, estimated 17 μM peptide
In short: as §1

LNX1 −3 PDZ = test: holdup assay; assay type: binding, human; conditions: ~4 μM PDZ; for binding intensity (BI): fraction of PDZ depleted, biotinylated RSK1_725–735, triplicates; for Kd: read-out: KD, estimated, from BI, estimated 17 μM peptide
In short: as §1

PDZRN3-1 PDZ = target: T3, PDZRN3-1 PDZ (Homo sapiens, UniProt Q9UPQ7); test: holdup assay; assay type: binding; conditions: ~4 μM PDZ; for binding intensity (BI): fraction of PDZ depleted, biotinylated RSK1_725–735, triplicates; for Kd: read-out: KD, estimated, from BI, estimated 17 μM peptide
T3 sequence (Q9UPQ7 249-339 limits assumed): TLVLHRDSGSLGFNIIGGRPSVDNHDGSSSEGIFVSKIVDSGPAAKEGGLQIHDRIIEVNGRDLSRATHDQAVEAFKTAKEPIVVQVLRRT
In short: as §1

SNTA1 PDZ = target: T4, SNTA1 PDZ (Homo sapiens, UniProt Q13424); test: holdup assay; assay type: binding; conditions: ~4 μM PDZ; for binding intensity (BI): fraction of PDZ depleted, biotinylated RSK1_725–735, triplicates
T4 sequence (Q13424 87-170 limits assumed): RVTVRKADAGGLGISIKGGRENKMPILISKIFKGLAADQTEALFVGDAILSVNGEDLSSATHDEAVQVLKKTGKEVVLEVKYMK
In short: as §1

SYNJ2BP PDZ [1] = target: T5, SYNJ2BP PDZ (Homo sapiens, UniProt P57105); test: holdup assay; assay type: binding; conditions: ~4 μM PDZ; for binding intensity (BI): fraction of PDZ depleted, biotinylated RSK1_725–735, triplicates
T5 sequence (P57105 13-100 limits assumed): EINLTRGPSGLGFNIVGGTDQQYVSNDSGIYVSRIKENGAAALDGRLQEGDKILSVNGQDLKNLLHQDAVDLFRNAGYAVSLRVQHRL
In short: as §1

SNX27 PDZ = SNX27 PDZ (Homo sapiens, UniProt Q96L92); test: holdup assay; assay type: binding; conditions: ~4 μM PDZ; for binding intensity (BI): fraction of PDZ depleted, biotinylated RSK1_725–735, triplicates
LIN7A PDZ = test: holdup assay, updated analysis; assay type: binding, human; conditions: weak partner; automated computational protocol
In short: (§2)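 The same triplicate holdup datasets (biotinylated RSK1 725–735, unphosphorylated and phosphorylated, vs ~4 μM PDZome lysates) were re-analysed with an updated automated computational protocol. This gave alternative BI values, reported as supplemental values alongside the conventional analysis.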

PDZRN3–2 PDZ = test: holdup assay, updated analysis; assay type: binding, human; conditions: weak partner; automated computational protocol
In short: as §2

DLG3 PDZ = test: holdup assay, updated analysis; assay type: binding, human; conditions: weak partner; automated computational protocol
In short: as §2

SYNJ2BP PDZ [2] = target: T5, SYNJ2BP PDZ; test: competitive fluorescence polarization; assay type: binding; conditions: summary of high-throughput SPR and competitive FP
MPDZ-10 PDZ = test: holdup assay, updated analysis; assay type: binding, human; conditions: weak partner; automated computational protocol
In short: as §2

RHPN1 PDZ = test: holdup assay, updated analysis; assay type: binding, human; conditions: weak partner; automated computational protocol
In short: as §2

[3] = read-out: KD, estimated, from BI, estimated 17 μM peptide

Substance	binding intensity (BI) (ARHGEF12 PDZ)	Kd (ARHGEF12 PDZ)	binding intensity (BI) (MAST1 PDZ)	Kd (MAST1 PDZ)	binding intensity (BI) (GORASP2 PDZ)	Kd (GORASP2 PDZ)	binding intensity (BI) (SHANK3 PDZ)	Kd (SHANK3 PDZ)	binding intensity (BI) (LNX1 −3 PDZ)	Kd (LNX1 −3 PDZ)	binding intensity (BI) (PDZRN3-1 PDZ)	Kd (PDZRN3-1 PDZ)	binding intensity (BI) (SNTA1 PDZ)	binding intensity (BI) (SYNJ2BP PDZ [1])	binding intensity (BI) (SNX27 PDZ)	other results
phosphorylated RSK1 peptide: RSK1 C-terminal PBM peptide phosphorylated at position −3; same constructs as the unphosphorylated ({Biotin-TTDS}-RRVRKLP[pS]TTL)	0.05 ± 0.05	> 100 µM	0.08 ± 0.03	> 100 µM	0.19 ± 0.01	69.2 µM	0.07 ± 0.01	> 100 µM	0.24 ± 0.07	50.8 µM	0.45 ± 0.01	18.6 µM	0.53 ± 0.01	0.54 ± 0.03	0.47 ± 0.02	Kd (SNTA1 PDZ; [3]): 13.2 µM; interaction partner by updated analysis (LIN7A PDZ): new partners; interaction partner by updated analysis (PDZRN3–2 PDZ): new partners; interaction partner by updated analysis (DLG3 PDZ): new partners
unphosphorylated RSK1 peptide: C-terminal RSK1 PBM peptide; RSK1_725–735 (holdup, SPR), RSK1_729–735 (direct FP), RSK1_683–735 (competitive FP) ({Biotin-TTDS}-RRVRKLPSTTL)	0.77 ± 0.02	4.2 µM	0.57 ± 0.01	11.1 µM	0.41 ± 0.02	22.1 µM	0.27 ± 0.03	43 µM	0.04 ± 0.02	> 100 µM	0.26 ± 0.01	45.4 µM	0.31 ± 0.04	0.26 ± 0.07	0.08 ± 0.07	Kd (SYNJ2BP PDZ [1]; [3]): 45.4 µM; Kd (SNX27 PDZ; [3]): > 100 µM; dissociation constant (SYNJ2BP PDZ [2]): no interaction was detectable; interaction partner by updated analysis (MPDZ-10 PDZ): new interaction partners; interaction partner by updated analysis (RHPN1 PDZ): new interaction partners
